Assay results from ChEMBL document CHEMBL1921709, “Synthesis and activity of new macrolones: conjugates between 6(7)-(2'-aminoethyl)-amino-1-cyclopropyl-3-carboxylic acid (2'-hydroxyethyl) amides and 4″-propenoyl-azithromycin” (2011).
≈ marks a conversion by molar mass, not a printed value.

Assays:
Type in all cases: functional
[1] = test system: Moraxella catarrhalis; assay: Antibacterial activity against Moraxella catarrhalis ATCC 23246 by broth microdilution method
Summary of the method: (§1)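 Broth microdilution following CLSI guidelines, using two-fold serial dilutions of compound. Bacteria were first grown on appropriate agar plates. Read-out is growth inhibition, reported as MIC.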

[2] = test system: Streptococcus pneumoniae; assay: Antibacterial activity against erythromycin-sensitive Streptococcus pneumoniae SP 030 by broth microdilution method
Summary of the method: (§2)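 Broth microdilution following CLSI guidelines, except that 5% horse serum replaced lysed blood in the Streptococcus medium. Two-fold serial dilutions of compound were used. Bacteria were first grown on appropriate agar plates. Read-out is growth inhibition, reported as MIC.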

[3] = test system: Streptococcus pyogenes; assay: Antibacterial activity against erythromycin-sensitive Streptococcus pyogenes 3565 by broth microdilution method; summary of the method: as §2
[4] = test system: Streptococcus pyogenes; assay: Antibacterial activity against constitutive macrolide, lincosamide, streptogramin-resistant Streptococcus pyogenes 166 GR-Micro by broth microdilution method
Summary of the method: (§3)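 CLSI broth microdilution MIC with automated double dilutions of compound. The medium was supplemented with 5% horse serum in place of lysed blood. Bacteria were pre-grown on appropriate agar plates.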

[5] = test system: Streptococcus pyogenes; assay: Antibacterial activity against efflux-mediated macrolide-resistant Streptococcus pyogenes Finland 2 by broth microdilution method; summary of the method: as §3
[6] = test system: Streptococcus pneumoniae; assay: Antibacterial activity against inducible macrolide-resistant, constitutive lincosamide and streptogramin-resistant Streptococcus pneumoniae 134 GR M by broth microdilution method; summary of the method: as §3
[7] = test system: Staphylococcus aureus; assay: Antibacterial activity against inducible macrolide, lincosamide and streptogramin B-resistant Staphylococcus aureus 90256/97 by broth microdilution method
Summary of the method: (§4)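 Standard CLSI broth microdilution MIC test with automated double dilutions of compound. Bacteria were pre-grown on appropriate agar plates.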

[8] = test system: Streptococcus pneumoniae; assay: Antibacterial activity against constitutive macrolide, lincosamide, streptogramin-resistant Streptococcus pneumoniae 58 spain by broth microdilution method; summary of the method: as §3
[9] = test system: Staphylococcus aureus; assay: Antibacterial activity against constitutive macrolide, lincosamide, streptogramin-resistant Staphylococcus aureus PK2 by broth microdilution method; summary of the method: as §4
[10] = test system: Staphylococcus aureus; assay: Antibacterial activity against efflux-mediated macrolide-resistant Staphylococcus aureus PK1 by broth microdilution method; summary of the method: as §4
[11] = test system: Staphylococcus aureus; assay: Antibacterial activity against erythromycin-sensitive Staphylococcus aureus ATCC 13709 by broth microdilution method; summary of the method: as §1
[12] = test system: Streptococcus pneumoniae; assay: Antibacterial activity against efflux-mediated macrolide-resistant Streptococcus pneumoniae Ci137 by broth microdilution method; summary of the method: as §3
[13] = test system: Haemophilus influenzae; assay: Antibacterial activity against Haemophilus influenzae ATCC 49247 by broth microdilution method; summary of the method: as §1
[14] = test system: Streptococcus pyogenes; assay: Antibacterial activity against inducible macrolide-lincosamide-streptogramin B resistant Streptococcus pyogenes Finland 11 by broth microdilution method; summary of the method: as §3

| Compound | MIC [1] | MIC [2] | MIC [3] | MIC [4] | MIC [5] | MIC [6] | MIC [7] | MIC [8] | MIC [9] | MIC [10] | MIC [11] | MIC [12] | MIC [13] | MIC [14] |
| --- | --- | --- | --- | --- | --- | --- | --- | --- | --- | --- | --- | --- | --- | --- |
| CC[C@H]1OC(=O)[C@H](C)[C@@H](O[C@H]2C[C@@](C)(OC)[C@@H](OC(=O)CCN(C)CCNc3cc4c(cc3F)c(=O)c(C(=O)NCCO)cn4C3CC3)[C@H](C)O2)[C@H](C)[C@@H](O[C@@H]2O[C@H](C)C[C@H](N(C)C)[C@H]2O)[C@](C)(O)C[C@@H](C)CN(C)[C@H](C)[C@@H](O)[C@]1(C)O | 8 µg/mL (≈ 6.86 µM) | ≤ 0.125 µg/mL | 0.5 µg/mL (≈ 0.429 µM) | > 64 µg/mL | 16 µg/mL (≈ 13.7 µM) | 16 µg/mL (≈ 13.7 µM) | > 64 µg/mL | > 64 µg/mL | > 64 µg/mL | > 64 µg/mL | 16 µg/mL (≈ 13.7 µM) | 2 µg/mL (≈ 1.72 µM) | 16 µg/mL (≈ 13.7 µM) | 16 µg/mL (≈ 13.7 µM) |
| COC(=O)c1cn(C2CC2)c2cc(Cl)c(NCCNC(=O)OC(C)(C)C)cc2c1=O | > 64 µg/mL | > 64 µg/mL | > 64 µg/mL | > 64 µg/mL | > 64 µg/mL | > 64 µg/mL | > 64 µg/mL | > 64 µg/mL | > 64 µg/mL | > 64 µg/mL | > 64 µg/mL | > 64 µg/mL | > 64 µg/mL | > 64 µg/mL |
| COC(=O)c1cn(C2CC2)c2cc(NCCNC(=O)OC(C)(C)C)c(F)cc2c1=O | 8 µg/mL (≈ 19.1 µM) | > 64 µg/mL | > 64 µg/mL | > 64 µg/mL | > 64 µg/mL | > 64 µg/mL | > 64 µg/mL | > 64 µg/mL | > 64 µg/mL | > 64 µg/mL | > 64 µg/mL | > 64 µg/mL | > 64 µg/mL | > 64 µg/mL |
| CC(C)(C)OC(=O)NCCNc1cc2c(=O)c(C(=O)NCCO)cn(C3CC3)c2cc1Cl | 32 µg/mL (≈ 68.8 µM) | 16 µg/mL (≈ 34.4 µM) | 64 µg/mL (≈ 138 µM) | > 64 µg/mL | > 64 µg/mL | > 64 µg/mL | > 64 µg/mL | > 64 µg/mL | > 64 µg/mL | > 64 µg/mL | > 64 µg/mL | > 64 µg/mL | > 64 µg/mL | > 64 µg/mL |
| CC(C)(C)OC(=O)NCCNc1cc2c(cc1F)c(=O)c(C(=O)NCCO)cn2C1CC1 | 16 µg/mL (≈ 35.7 µM) | 16 µg/mL (≈ 35.7 µM) | 16 µg/mL (≈ 35.7 µM) | > 64 µg/mL | > 64 µg/mL | > 64 µg/mL | > 64 µg/mL | > 64 µg/mL | > 64 µg/mL | > 64 µg/mL | 64 µg/mL (≈ 143 µM) | > 64 µg/mL | > 64 µg/mL | > 64 µg/mL |
| NCCNc1cc2c(=O)c(C(=O)NCCO)cn(C3CC3)c2cc1Cl | 64 µg/mL (≈ 175 µM) | 64 µg/mL (≈ 175 µM) | > 64 µg/mL | > 64 µg/mL | > 64 µg/mL | > 64 µg/mL | > 64 µg/mL | > 64 µg/mL | > 64 µg/mL | > 64 µg/mL | > 64 µg/mL | > 64 µg/mL | > 64 µg/mL | > 64 µg/mL |
| NCCNc1cc2c(cc1F)c(=O)c(C(=O)NCCO)cn2C1CC1 | > 64 µg/mL | > 64 µg/mL | > 64 µg/mL | > 64 µg/mL | > 64 µg/mL | > 64 µg/mL | > 64 µg/mL | > 64 µg/mL | > 64 µg/mL | > 64 µg/mL | > 64 µg/mL | > 64 µg/mL | > 64 µg/mL | > 64 µg/mL |
| CC[C@H]1OC(=O)[C@H](C)[C@@H](O[C@H]2C[C@@](C)(OC)[C@@H](OC(=O)CCNCCNc3cc4c(=O)c(C(=O)NCCO)cn(C5CC5)c4cc3Cl)[C@H](C)O2)[C@H](C)[C@@H](O[C@@H]2O[C@H](C)C[C@H](N(C)C)[C@H]2O)[C@](C)(O)C[C@@H](C)CN(C)[C@H](C)[C@@H](O)[C@]1(C)O | 0.5 µg/mL (≈ 0.428 µM) | ≤ 0.125 µg/mL | ≤ 0.125 µg/mL | 32 µg/mL (≈ 27.4 µM) | 4 µg/mL (≈ 3.43 µM) | 32 µg/mL (≈ 27.4 µM) | > 64 µg/mL | 16 µg/mL (≈ 13.7 µM) | > 64 µg/mL | > 64 µg/mL | 4 µg/mL (≈ 3.43 µM) | 2 µg/mL (≈ 1.71 µM) | 4 µg/mL (≈ 3.43 µM) | 1 µg/mL (≈ 0.856 µM) |
| CC[C@H]1OC(=O)[C@H](C)[C@@H](O[C@H]2C[C@@](C)(OC)[C@@H](OC(=O)CCNCCNc3cc4c(cc3F)c(=O)c(C(=O)NCCO)cn4C3CC3)[C@H](C)O2)[C@H](C)[C@@H](O[C@@H]2O[C@H](C)C[C@H](N(C)C)[C@H]2O)[C@](C)(O)C[C@@H](C)CN(C)[C@H](C)[C@@H](O)[C@]1(C)O | 0.5 µg/mL (≈ 0.434 µM) | ≤ 0.125 µg/mL | ≤ 0.125 µg/mL | > 64 µg/mL | 16 µg/mL (≈ 13.9 µM) | 64 µg/mL (≈ 55.6 µM) | > 64 µg/mL | 32 µg/mL (≈ 27.8 µM) | > 64 µg/mL | > 64 µg/mL | 4 µg/mL (≈ 3.47 µM) | 4 µg/mL (≈ 3.47 µM) | 4 µg/mL (≈ 3.47 µM) | 4 µg/mL (≈ 3.47 µM) |
| CC[C@H]1OC(=O)[C@H](C)[C@@H](O[C@H]2C[C@@](C)(OC)[C@@H](OC(=O)CCN(C)CCNc3cc4c(=O)c(C(=O)NCCO)cn(C5CC5)c4cc3Cl)[C@H](C)O2)[C@H](C)[C@@H](O[C@@H]2O[C@H](C)C[C@H](N(C)C)[C@H]2O)[C@](C)(O)C[C@@H](C)CN(C)[C@H](C)[C@@H](O)[C@]1(C)O | 1 µg/mL (≈ 0.846 µM) | ≤ 0.125 µg/mL | ≤ 0.125 µg/mL | > 64 µg/mL | 2 µg/mL (≈ 1.69 µM) | 4 µg/mL (≈ 3.38 µM) | > 64 µg/mL | 32 µg/mL (≈ 27.1 µM) | > 64 µg/mL | 32 µg/mL (≈ 27.1 µM) | 2 µg/mL (≈ 1.69 µM) | 0.5 µg/mL (≈ 0.423 µM) | 4 µg/mL (≈ 3.38 µM) | 2 µg/mL (≈ 1.69 µM) |
| CC[C@H]1OC(=O)[C@H](C)[C@@H](O[C@H]2C[C@@](C)(OC)[C@@H](OC(=O)CCNCCNc3ccc4c(c3)c(=O)c(C(=O)NCCO)cn4C3CC3)[C@H](C)O2)[C@H](C)[C@@H](O[C@@H]2O[C@H](C)C[C@H](N(C)C)[C@H]2O)[C@](C)(O)C[C@@H](C)CN(C)[C@H](C)[C@@H](O)[C@]1(C)O | 0.5 µg/mL (≈ 0.441 µM) | ≤ 0.125 µg/mL | 0.25 µg/mL (≈ 0.221 µM) | > 64 µg/mL | 16 µg/mL (≈ 14.1 µM) | 32 µg/mL (≈ 28.2 µM) | > 64 µg/mL | > 64 µg/mL | > 64 µg/mL | > 64 µg/mL | 4 µg/mL (≈ 3.53 µM) | 4 µg/mL (≈ 3.53 µM) | 8 µg/mL (≈ 7.06 µM) | 4 µg/mL (≈ 3.53 µM) |
| CC[C@H]1OC(=O)[C@H](C)[C@@H](O[C@H]2C[C@@](C)(OC)[C@@H](OC(=O)CCN(C)CCNc3ccc4c(c3)c(=O)c(C(=O)NCCO)cn4C3CC3)[C@H](C)O2)[C@H](C)[C@@H](O[C@@H]2O[C@H](C)C[C@H](N(C)C)[C@H]2O)[C@](C)(O)C[C@@H](C)CN(C)[C@H](C)[C@@H](O)[C@]1(C)O | 1 µg/mL (≈ 0.871 µM) | ≤ 0.125 µg/mL | 0.25 µg/mL (≈ 0.218 µM) | > 64 µg/mL | 4 µg/mL (≈ 3.49 µM) | 4 µg/mL (≈ 3.49 µM) | > 64 µg/mL | > 64 µg/mL | > 64 µg/mL | 64 µg/mL (≈ 55.8 µM) | 2 µg/mL (≈ 1.74 µM) | 1 µg/mL (≈ 0.871 µM) | 4 µg/mL (≈ 3.49 µM) | 4 µg/mL (≈ 3.49 µM) |
| CC[C@H]1OC(=O)[C@H](C)[C@@H](O[C@H]2C[C@@](C)(OC)[C@@H](O)[C@H](C)O2)[C@H](C)[C@@H](O[C@@H]2O[C@H](C)C[C@H](N(C)C)[C@H]2O)[C@](C)(O)C[C@@H](C)CN(C)[C@H](C)[C@@H](O)[C@]1(C)O [AZITHROMYCIN] | ≤ 0.125 µg/mL | ≤ 0.125 µg/mL | ≤ 0.125 µg/mL | > 64 µg/mL | 8 µg/mL (≈ 10.7 µM) | > 64 µg/mL | > 64 µg/mL | > 64 µg/mL | > 64 µg/mL | > 64 µg/mL | 0.5 µg/mL (≈ 0.668 µM) | 8 µg/mL (≈ 10.7 µM) | 1 µg/mL (≈ 1.34 µM) | 16 µg/mL (≈ 21.4 µM) |
